Experimental data pooled from the literature.
Target: Serine/threonine-protein kinase PAK 1 (PAK1, Homo sapiens, UniProt Q13153)

Structure (SMILES) | observed | mode | technique | concentration | endpoint | result
Cc1ccc(Nc2nccc(N(C)c3ccc4c(C)n(C)nc4c3)n2)cc1S(N)(=O)=O | cell-free assay | inhibitor |  | 0.5 µM | remaining signal | 89.1%
CC/C(=N\NC(=O)NCc1cccc(O)c1)c1ccc(O)c(C)c1O | enzyme activity | inhibitor |  | 0.1 µM | inhibition | -6.4%
Cc1c(C(=O)O)cc(-c2ccc(C3CCNCC3)cc2)c2ccc(-c3ccc(C(F)(F)F)cc3)cc12 | cell-free assay |  | competition with immobilised ligand | 1 µM | remaining binding | 100%
Cc1ccc(NC(=O)c2ccc(C)c(C(F)(F)F)c2)cc1C#Cc1nn(C2CCC(O)CC2)c2ncnc(N)c12 (centres unmarked) | cell-free assay |  |  | 10 µM | remaining signal | 87%
Cc1ccc(C(=O)Nc2ccc(CN3CCN(C)CC3)c(C(F)(F)F)c2)cc1C#Cc1cnc2cccnn12 | enzyme activity | inhibitor |  | 23.5 nM | remaining activity | 100%
O=C1CCc2cc(Nc3cc(OC4CCOCC4)c([N+](=O)[O-])cc3Cl)ccc2N1 | cell-free assay |  | competition with immobilised ligand | 1 µM | remaining binding | 88%
N#CCCc1ccc2c(c1)-c1[nH]c3ccc([N+](=O)[O-])cc3c1CC(=O)N2 | cell-free assay |  |  | 0.5 µM | remaining signal | 52.1%
Cc1ccc(C(=O)NCc2ccsc2)cc1C#Cc1cn(C(C)C)c2ncnc(N)c12 | enzyme activity | inhibitor |  | 1 µM | activity vs control | 82%
CS(=O)(=O)N1CCCC(NC(=O)[C@H](CCC2CCCCC2)NC(=O)c2ccc(CNC(=O)c3cnc4ccccn34)cc2)C1 (some centres unmarked) | cell-free assay |  | competition with immobilised ligand | 0.1 µM | remaining binding | 82%
Cc1cc(NC(=O)c2cccc3cc(-c4cccc5[nH]nc(N)c45)ccc23)ccc1F | enzyme activity | inhibitor |  | 0.1 µM | activity vs control | 94%
COc1cc2ncnc(Nc3ccc(Oc4ccccc4)cc3C)c2cc1OC | enzyme activity | inhibitor |  | 1 µM | inhibition | 4%
COc1cc2ncnc(Nc3ccc(F)c(Cl)c3)c2cc1OCCCN1CCOCC1 | cell-free assay |  |  | 0.5 µM | remaining signal | 104%
CC(C)(C)c1nc2c(s1)c1nc(N)ncc1c1ccc(NS(=O)(=O)c3c(F)cccc3F)c(F)c12 | enzyme activity | inhibitor | radiometric | 1 µM | remaining activity | 93%
CCOCCn1cc(C(=O)Nc2ccc(-n3nc(-c4cccnc4)cc3C(F)(F)F)cn2)ccc1=O | cell-free assay |  | competition with immobilised ligand | 1 µM | remaining binding | 96%
CS(=O)(=O)Nc1cccc(-c2csc(NC(=O)CSc3nc4nccnc4c(=O)n3CCc3ccccc3)n2)c1 | enzyme activity | inhibitor |  | 10 µM | inhibition | -2%
O=C(Nc1cnn(-c2csc(C(=O)NC3COC3)c2)c1)Nc1ccccc1Cl | enzyme activity | inhibitor |  | 5 µM | remaining activity | 106%
CS(=O)(=O)NCC[C@H](NC(=O)c1cncc2c1cnn2-c1ccc(F)cc1)c1ccnc(S(C)(=O)=O)c1 | cell-free assay |  | competition with immobilised ligand | 1 µM | remaining binding | 88%
Cc1cnc(NC2CCOCC2)nc1-n1cnc(C(=O)NC(CN)c2cc(F)cc(Cl)c2)c1 (centres unmarked) | enzyme activity | inhibitor | radiometric | 1 µM | remaining activity | 51%
COc1ccc2c(c1)O[C@H](c1ccc(OC)c(OC)c1)C[C@@H]2NC(=O)C1(c2ccc3c(c2)OC(F)(F)O3)CC1 | cell-free assay |  | competition with immobilised ligand | 1 µM | remaining binding | 100%
CN(C)C1CCN(CC#Cc2nn(C3CCCC3)c3nc(NCc4ccccc4)ncc23)C1 (centres unmarked) | enzyme activity | inhibitor | FRET | 10 µM | inhibition | 1%
